Most compounds without a hit are left out; they make up all but 1.9% or so of the library.
ABHD5-PLIN5 inh: ABHD5-PLIN5 interaction inhibitors, primary screen, cell lysate, split luciferase complementation, luminescence. 360,000 tested, 0.78% active. Split G. princeps luciferase complementation, 4 h. Perilipin-5 (Homo sapiens) + 1-acylglycerol-3-phosphate O-acyltransferase ABHD5 (Homo …. AID 602281, 2012. inhibition, % at 4 µM;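 active = inhibition above the mean inhibition across every tested compound plus 3 SD, cut at about 22% in these data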;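 also: 0% = DMSO only wells and the 100% control is not disclosed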
Target sequence (Q00G26 whole entry, looked up): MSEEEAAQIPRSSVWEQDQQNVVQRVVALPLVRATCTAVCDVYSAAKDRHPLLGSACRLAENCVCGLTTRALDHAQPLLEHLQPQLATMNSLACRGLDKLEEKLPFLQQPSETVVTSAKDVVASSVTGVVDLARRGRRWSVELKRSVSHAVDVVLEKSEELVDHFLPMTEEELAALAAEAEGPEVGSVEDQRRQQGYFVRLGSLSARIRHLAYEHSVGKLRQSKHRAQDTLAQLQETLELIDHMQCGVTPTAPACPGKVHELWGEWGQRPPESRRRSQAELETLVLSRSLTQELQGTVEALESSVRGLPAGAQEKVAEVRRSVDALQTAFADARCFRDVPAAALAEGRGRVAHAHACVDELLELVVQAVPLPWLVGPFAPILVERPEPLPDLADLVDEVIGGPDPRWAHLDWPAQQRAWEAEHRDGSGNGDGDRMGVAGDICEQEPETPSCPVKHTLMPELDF
Target sequence (Q8WTS1 whole entry, looked up): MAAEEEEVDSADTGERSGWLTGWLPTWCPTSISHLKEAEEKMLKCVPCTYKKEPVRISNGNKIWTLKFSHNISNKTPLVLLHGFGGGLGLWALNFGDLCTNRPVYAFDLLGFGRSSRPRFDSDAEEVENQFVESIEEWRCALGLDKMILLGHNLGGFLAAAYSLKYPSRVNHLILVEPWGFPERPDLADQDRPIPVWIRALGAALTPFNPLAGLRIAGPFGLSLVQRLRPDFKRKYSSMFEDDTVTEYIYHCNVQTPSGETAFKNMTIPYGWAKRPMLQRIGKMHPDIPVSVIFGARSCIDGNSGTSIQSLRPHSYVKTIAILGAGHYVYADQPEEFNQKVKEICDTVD
H9c2 TAG inh: inhibitors of triacylglycerol accumulation, primary screen, cell-based, uHTS, fluorescence, H9c2; AID 651582, 2012; 230,000 tested, 0.66% active; inhibition, % at 12.5 µM; H9c2 cells, Nile Red lipid (TAG) fluorescence; cells loaded with 200 µM oleic acid;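 active = pattern-corrected inhibition of lipid staining of at least 50% with the nuclear-stain viability signal not falling by more than 50%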;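 also: 0% = DMSO wells and 100% = triacsin C control wells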
FXN GAA850 act: FXN promoter activators, primary screen, cell-based, luciferase luminescence, HEK293 lucGAA850; AID 540364, 2011; HEK293 lucGAA850 FXN promoter luciferase reporter, 24 h; percent of 10 µM SAHA response; activation, % at 6 µM; 360,000 tested, 0.56% active;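 active = activation above the average of all compounds screened plus 3 SD, cutoff fixed separately per campaign, cut at about 7.5% in these data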;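 also: 0% = DMSO wells and 100% = 10 µM SAHA wells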
Hsp70 act: Hsp70 transcriptional activators, primary screen, cell-based, HeLa, Hsp70 promoter luciferase, luminescence, 10 µM | AID 1203, 2008 | 200,000 tested, 0.04% active | activation, % at 10 µM | HeLa Hsp70 promoter luciferase reporter; scaled: vehicle 0, proteasome-inhibitor control 100%;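 active = activation above the mean across all tested compounds plus 3 SD, cutoff set per campaign, cut at about 5.5% in these data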;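 also: 100% = MG132 at 30 µM as the positive control and 0% = DMSO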
HIF act: HIF pathway transcriptional activators, primary screen, cell-based, U2OS HRE-luciferase, luminescence; U2OS HRE-luciferase reporter; normalized: DMSO 0%, desferrioxamine 100%; activation, % at 7.5 µM (by protocol); 300,000 tested, 0.32% active; AID 1910, 2009;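 active = mean activation of at least 10% of the iron chelator positive control signal, with at least half of replicates also reaching 10%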
Rad51 HR inh: human RAD51 strand exchange inhibitors, primary screen, biochemical, fluorescence; DNA repair protein RAD51 homolog 1 (Homo sapiens), Q06609; inhibition, % at 10 µM; hRad51 DNA strand exchange, fluorescence dequenching; 200,000 tested, 0.085% active;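 active = inhibition above 40% at the single screening dose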;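 also: 0% = DMSO control wells and 100% = blanks with heterologous ssDNA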
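material = hRad51 filaments on single-stranded DNA | reagent = Donor/quencher-labelled 47-bp dsDNA substrate | compound = 10 µM final, single point | schedule = strand-exchange reaction 15 min at room temperature | measured by = fluorescein emission 520 nm, excitation 485 nm | read-out basis = % inhibition versus plate control and blank means | benchmarks = plate controls and plate blanks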
ABHD5-PLIN5 conf: ABHD5-PLIN5 interaction inhibitors, confirmation, biochemical, luminescence; shares compounds with ABHD5-PLIN5 inh; inhibition, % at 4 µM; 2,200 tested, 67% active; AID 651612, 2012; in the data active = inhibition above about 23%;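 also: 0% = DMSO vehicle wells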
HNF4 counter: HNF4 dimerization inhibitors, counter-screen for ABHD5-PLIN5 interaction inhibitor project, biochemical, split-luciferase complementation, luminescence | shares compounds with ABHD5-PLIN5 inh | inhibition, % at 4 µM | 2,200 tested, 77% active;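 active = mean inhibition across replicate wells exceeding the computed hit threshold, cut at about 13% in these data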;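 also: light from luciferase halves that rejoin when HNF4 fusion proteins dimerize; 0% = DMSO only wells and the 100% control is not given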
Numbers without * were called inactive; i = inactive; x = no result given.

SMILES | ABHD5-PLIN5 inh | H9c2 TAG inh | FXN GAA850 act | Hsp70 act | HIF act | Rad51 HR inh | ABHD5-PLIN5 conf | HNF4 counter
COc1ccc(NC(=O)c2cc3ccccc3cc2O)cc1 | 48.3* | x | 6.9 | x | 3.4 | x | 53.3* | 21.9*
Cc1ccccc1-n1nc(C)c2c(C(=O)NN)cc(-c3ccncc3)nc21 | 14.2 | 4.0 | 1.3 | -0.1 | -2.4 | 12.9 | x | x
C=CCOc1ccc(C2=NOC(C(=O)Nc3ccc4c(c3)OCCO4)C2)cc1 (stereo unspecified) | 1.0 | x | 0.7 | x | -7.4 | x | x | x
O=C1/C(=C\c2ccc(Cl)c(Cl)c2)CN(C(=O)CCN2CCOCC2)C/C1=C/c1ccc(Cl)c(Cl)c1 | 98.9* | 62.7* | -15.4 | x | x | x | 103.4* | 107.9*
COc1ccc(NC(=O)c2cc(NC(=O)C3CCCCC3C(=O)O)ccc2N2CCOCC2)cc1 (stereo unspecified) | 24.5* | 2.9 | 0.7 | x | 0.1 | x | 5.3 | 2.4
O=C(O)C1CC(c2ccccc2)=Nc2ccccc2S1 (stereo unspecified) | -5.0 | -19.2 | 3.8 | x | 1.7 | -10.5 | x | x
CCCCCCCCCCCCCCCC[n+]1ccc(/C=N/O)cc1 | 30.6* | x | -6.9 | -0.2 | x | 9.0 | 11.0 | 7.2
Cc1cccn2c(=O)c3cc(C(=O)NCc4ccco4)c(=N)n(C(C)C)c3nc12 | 27.5* | 3.6 | 1.9 | 0.3 | 0.5 | -3.1 | 5.9 | 18.2*
CC(C)Cn1c(N)c(-c2nc(C(C)C)c(C(=O)c3ccccc3F)s2)c(=O)n(C)c1=O | x | x | x | 0.5 | 0.3 | -2.0 | x | x
C[C@]12c3[nH]c4cc(-c5ccco5)ccc4c3CCN1C(=O)[C@@H](CC(=O)NCc1cccc(C(F)(F)F)c1)C[C@@H]2C(=O)N1CCOCC1 | 12.1 | 7.9 | -0.4 | x | x | x | x | x
COc1ccc(NC(=O)c2ccc(-n3cnnn3)cc2)c([N+](=O)[O-])c1 | 10.2 | x | -0.7 | x | 0.0 | x | x | x
Cc1nc(-c2ccc(NC(=O)CC(C)C)cc2)cs1 | 1.7 | x | 3.9 | 0.1 | 3.9 | x | x | x
Cc1ccc2nc(C(C)(C)C)c(Cc3ccsc3)n2c1 | 40.4* | x | x | x | x | x | 54.5* | 47.6*
CC(C)C1N=C(c2ccc3c(c2)OCO3)CC(c2ccccc2O)N1 (stereo unspecified) | 56.0* | x | 5.9 | -0.5 | 3.7 | 6.6 | 58.1* | 82.0*
Cc1ccc(NC(=O)c2nc(S(=O)(=O)Cc3ccccc3C)ncc2Cl)cc1C | 71.7* | x | -4.9 | x | -1.6 | x | 97.9* | 97.4*
COc1ccc(-c2sc3cc4c(cc3c2C#CCO)OCO4)cc1 | 0.4 | -45.7 | -0.7 | x | x | x | x | x
O=C(NCc1ccco1)c1cc(-c2cccs2)nc2ccccc12 | 9.0 | x | 3.0 | -0.2 | 0.5 | 9.5 | x | x
Cc1sc(NC(=O)c2ccco2)c(CN2CCN(Cc3ccccc3)CC2)c1C | -3.0 | -35.6 | 0.4 | 0.0 | 0.3 | -5.5 | x | x
CCOC(=O)N1CCN(C(=O)C2CCN(C(=O)c3ccccc3C)CC2)CC1 | 25.6* | -14.8 | 6.4 | x | x | x | 38.2* | 91.0*
CC[C@@H](C)[C@H](NC(=O)OC(C)(C)C)c1nnc(S(=O)(=O)Cc2cc(C)ccc2C)o1 | 60.9* | -0.7 | -3.0 | 0.2 | -0.5 | -5.2 | 72.2* | 102.0*
C=CC[C@H](CC(=O)N(CCO)Cc1ccccc1)C(=O)N[C@H](COC(=O)[C@@H](CC=C)Cc1ccc(F)cc1)C(C)(C)C | 4.5 | 37.3 | -5.2 | x | x | x | x | x
CCOC(=O)/C=C/C(=O)Nc1ccc(S(=O)(=O)Nc2c(C)cc(C)cc2C)cc1 | 11.2 | 23.1 | 5.2 | -0.3 | -0.5 | x | x | x
O=C(CC1C(=O)NCCN1Cc1ccoc1)NCCc1ccc(Cl)cc1 (stereo unspecified) | 37.8* | 18.7 | -1.3 | 0.4 | 0.1 | 3.2 | 20.2 | 15.7*
COc1ccccc1CNc1nc(NCc2ccccc2OC)c2sccc2n1 | 2.9 | -6.8 | -3.2 | x | x | x | x | x
CCOc1ccc(NC(=O)CSC2=NCCN2)cc1 | 0.1 | x | 1.6 | -0.1 | -1.1 | -7.3 | x | x
SMILES | ABHD5-PLIN5 inh | H9c2 TAG inh | FXN GAA850 act | Hsp70 act | HIF act | Rad51 HR inh | ABHD5-PLIN5 conf | HNF4 counter
S=C(Nc1ccc2cn[nH]c2c1)Nc1ccc(Cl)cc1Cl | -9.4 | 6.2 | 0.7 | -0.3 | 4.2 | 4.6 | x | x
N#C/C(=C/c1ccc(N2CCOCC2)o1)c1nc2ccccc2[nH]1 | 27.3* | -88.2 | 2.3 | -0.4 | x | i | 31.9* | 50.2*
CC(C)C(C)NC(=O)CSc1nc2scc(-c3ccco3)c2c(=O)n1-c1ccccc1 (stereo unspecified) | 37.6* | 41.9 | 2.0 | 0.0 | -0.4 | 6.3 | 7.6 | 15.0*
O=C(NCc1cccc(C(F)(F)F)c1)C1C(=O)Nc2ccccc2C(=O)N1Cc1ccccc1 (stereo unspecified) | 2.9 | x | x | x | x | x | x | x
CN(C)CCCNC(=O)c1ccc(-c2nc(-c3ccc(Cl)cc3)cs2)cc1 | 27.2* | x | 5.7 | 0.7 | -6.6 | -2.9 | 22.1* | 2.3
CCCC(=O)NC1=C(Cl)C(=O)c2ccccc2C1=O | 47.7* | 26.8 | -6.1 | x | x | x | 63.8* | 101.3*
COc1ccc(/C=C2\SC(=O)N(CC(=O)N(C)C3CCS(=O)(=O)C3)C2=O)cc1 (stereo unspecified) | -0.4 | x | 2.1 | x | 0.6 | x | x | x
N#C/C(=C\c1ccccc1)C(=O)N1CCN(c2ccccc2F)CC1 | 37.9* | x | 2.4 | x | -0.1 | x | 51.9* | 38.5*
Cc1cc(C)c(C)c(C(=O)COC(=O)CNC(=O)CNC(=O)c2ccco2)c1C | 1.2 | x | 1.1 | x | -0.1 | x | x | x
O=C(O)C1=C(C(=O)Nc2cccc(C(F)(F)F)c2)CCCC1 | -2.4 | -5.2 | -0.1 | -0.1 | 0.2 | -33.2 | x | x
C=CCN(CC=C)Cc1c(O)ccc2c1oc(=O)c1ccccc12 | 68.0* | x | 2.2 | -0.3 | 0.4 | 4.3 | 14.3 | 16.7*
COc1cc2c(cc1NC(=O)c1cc(-c3ccccn3)nc3ccccc13)oc1ccccc12 | -2.0 | x | 1.4 | -0.6 | -0.3 | 2.8 | x | x
Cc1c(N(C(=O)CNC(=O)c2ccccc2)C2(C(=O)NC3CCCCC3)CCCCC2)c(=O)n(-c2ccccc2)n1C | -0.8 | 5.4 | -0.1 | -0.1 | 0.2 | 7.2 | x | x
O=C(c1ccccc1)c1ccccc1N1C(=O)C=CC1=O | 44.0* | 2.9 | -0.3 | x | -0.6 | 17.9 | 45.0* | 105.4*
O=[N+]([O-])/C=C/c1cn(Cc2ccccc2)c2ccccc12 | 31.3* | -12.7 | -1.7 | -0.2 | 0.6 | -14.3 | 101.1* | 99.3*
COCCSc1nc(N)c(NC(=O)c2ccco2)c(=O)[nH]1 | -5.8 | -6.5 | 3.6 | x | 0.0 | x | x | x
O=C1ON=C(c2ccccc2)/C1=C/c1ccc(-c2ccccc2[N+](=O)[O-])o1 | 34.9* | x | 0.3 | -0.4 | x | 3.8 | 102.3* | 106.7*
